According to ChEMBL document CHEMBL1255468 (Antimicrob Agents Chemother, 2010):
Calls of active or inactive are those of the source. The calls are words filed in the database; no cut-off is given here.

How the values were obtained:
Trypanosoma cruzi [1] = test: Antitrypanosomal activity against Trypanosoma cruzi infected in mouse assessed as decrease in mortality rate at 100 mg/kg, po after 6 days post infection; assay type: functional, organism-based; design: dose 100 mg/kg
Summary of the method: (§1)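 Male Swiss mice, 8–10 per group, infected i.p. with 10^4 bloodstream trypomastigotes. From dpi 6, mice received 10 consecutive daily gavage doses of 100 mg/kg in water with 10% Tween-80. Parasitemia was read daily on dpi 6–21 by the Pizzi-Brener method. Mortality was noted daily, and %CM at 40 dpi and M50 were calculated.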

Mus musculus [2] = test: Toxicity in mouse assessed as GOT level in blood at 400 mg/kg, po after 4 days; assay type: organism-based; design: dose 400 mg/kg, route oral; details: in vivo, 96 h
Summary of the method: (§2)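 Uninfected male Swiss mice, 8–10 per group, received by gavage either a single 400 mg/kg dose or 10 doses of 100 mg/kg (vehicle water with 10% Tween-80). GOT, GPT and urea were measured directly in blood with the Reflotron system, and body weight was recorded. Single-dose toxicity was analyzed 4 days after treatment.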

Trypanosoma cruzi [3] = test: Antitrypanosomal activity against Trypanosoma cruzi trypomastigotes assessed as increase in vesicles size near the flagellar pocket at 17 uM after 24 hrs by Transmission electron microscopy; assay type: functional, organism-based
Summary of the method: (§3)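 Y-strain bloodstream trypomastigotes (5 × 10^6/ml) were treated for 24 h, washed in PBS, and fixed in 2.5% glutaraldehyde in 0.1 M cacodylate (pH 7.2). They were postfixed with OsO4/ferricyanide/CaCl2, dehydrated in acetone, and embedded in epoxy. Ultrathin sections were stained with uranyl acetate and lead citrate and examined by transmission EM.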

Trypanosoma cruzi [4] = test: Antitrypanosomal activity against Trypanosoma cruzi infected in mouse assessed as reduction in inflammatory foci in cardiac muscle at 100 mg/kg, po after 6 days post infection; assay type: functional, organism-based; design: dose 100 mg/kg; details: Muscle tissue
Summary of the method: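 Infected mice were dosed by gavage at 100 mg/kg daily for 10 days from dpi 6. Two mice per group were euthanized at 14 dpi. Paraffin heart sections were stained with hematoxylin-eosin. Under a 40× objective, parasite nests and inflammatory foci (≥10 mononuclear cells) were counted per mm2 over 30 fields.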

Trypanosoma cruzi [5] = test: Antitrypanosomal activity against Trypanosoma cruzi Y infected in mouse assessed as decrease in mouse mortality at 200 mg/kg, po upto 40 days post infection; assay type: functional, organism-based; design: dose 200 mg/kg
Summary of the method: (§4)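 Male Swiss mice (6–8 weeks, 18–20 g), 8–10 per group, infected i.p. with 10^4 bloodstream trypomastigotes (Y strain). On dpi 5, a single 200 mg/kg oral gavage dose was given in water with 10% Tween-80. Parasitemia was counted daily from dpi 6 to 21 by the Pizzi-Brener method. Body weight was recorded weekly. Mortality was recorded daily, and cumulative mortality at 40 dpi and M50 were calculated.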

Mus musculus [6] = test: Toxicity in mouse assessed as urea level in blood at 400 mg/kg, po after 4 days; assay type: organism-based; design: dose 400 mg/kg, route oral; details: in vivo, 96 h; summary of the method: as §2
[7] = Cytotoxicity against swiss mouse HMC after 48 hrs by MTT assay; details: read-out: LC50
Summary of the method: (§5)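 Uninfected host cells were exposed to compounds at 37°C for 2 days, with compound stocks in DMSO. Cells were Swiss mouse peritoneal macrophages or primary mouse embryo heart muscle cells (18-day embryos, trypsin/collagenase dissociated, gelatin-coated coverslips, DMEM with horse and fetal calf sera, chicken embryo extract). Viability was read by MTT at 490 nm to give LC50.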

Trypanosoma cruzi [8] = test: Antitrypanosomal activity against Trypanosoma cruzi amastigotes infected in mouse peritoneal macrophages assessed as endocytic index at 30 uM after 1-4 days; assay type: functional, organism-based
Summary of the method: (§6)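 Swiss mouse peritoneal macrophages (3 × 10^5/well) were plated for 24 h, then infected with Y-strain trypomastigotes (10:1) in DMEM with 10% FCS for 3 h. Free parasites were washed off, and compounds were added at 2.5–30 µM final for 1–4 days. Cells were fixed in Bouin's solution and stained with Giemsa. Percent infection and endocytic index (parasites/100 cells) were counted, and IC50 was derived. Three independent experiments.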

[9] = Cytotoxicity against Swiss mouse peritoneal macrophages after 48 hrs by MTT assay; assay type: cell-based, Peritoneal macrophage cell; details: read-out: LC50; summary of the method: as §5
Trypanosoma cruzi [10] = test: Antitrypanosomal activity against Trypanosoma cruzi trypomastigotes assessed as alteration in autophagosome-like structure formation at 17 uM after 24 hrs by Transmission electron microscopy; assay type: functional, organism-based; summary of the method: as §3
Trypanosoma cruzi [11] = test: Antitrypanosomal activity against Trypanosoma cruzi amastigotes infected in mouse embryo heart muscle cells assessed as endocytic index at 40 uM; assay type: functional, organism-based
Summary of the method: (§7)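 Mouse embryo heart muscle cells (10^5/well) were plated on gelatin-coated coverslips and infected after 24 h with trypomastigotes at 10:1 parasite/host cell. After another 24 h, cultures were washed and exposed to compounds at 10–40 µM final. At intervals, cells were fixed in Bouin's solution and stained with Giemsa. Percent infection and endocytic index (parasites/100 cells) were counted, and IC50 was derived.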

Trypanosoma cruzi [12] = test: Antitrypanosomal activity against Trypanosoma cruzi Y infected in mouse assessed as decrease in parasitemia in blood at 200 mg/kg, po upto 40 days post infection; assay type: functional; design: scale not given: the % may be the effect or the level left; summary of the method: as §4
Trypanosoma cruzi [13] = test: Antitrypanosomal activity against Trypanosoma cruzi amastigotes infected in mouse peritoneal macrophages assessed as inhibition of infection at 30 uM after 1-4 days; assay type: functional, organism-based; summary of the method: as §6
Mus musculus [14] = test: Toxicity in mouse assessed as body weight at 400 mg/kg, po after 4 days; assay type: organism-based; design: dose 400 mg/kg, route oral; details: in vivo, 96 h; summary of the method: as §2
Trypanosoma cruzi [15] = test: Antitrypanosomal activity against Trypanosoma cruzi trypomastigotes assessed as parasite body rounding at 17 uM after 24 hrs by scanning electron microscopy; assay type: functional, organism-based
Summary of the method: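 Trypomastigotes (5 × 10^6/ml) were treated for 24 h and adhered to poly-L-lysine coverslips. They were fixed in 2.5% glutaraldehyde in 0.1 M cacodylate (pH 7.2) for 40 min and postfixed for 30 min in 1% OsO4, 0.8% ferricyanide and 2.5 mM CaCl2. Samples were acetone-dehydrated, critical-point dried, gold-coated (20 nm) and examined by scanning EM.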

Mus musculus [16] = test: Toxicity in mouse assessed as GPT level in blood at 400 mg/kg, po after 4 days; assay type: organism-based; design: dose 400 mg/kg, route oral; details: in vivo, 96 h; summary of the method: as §2
Trypanosoma cruzi [17] = test: Antitrypanosomal activity against Trypanosoma cruzi infected in mouse assessed as decrease in parasitemia in blood at 100 mg/kg, po after 6 days post infection; assay type: functional; summary of the method: as §1
Trypanosoma cruzi [18] = test: Antitrypanosomal activity against Trypanosoma cruzi amastigotes infected in mouse peritoneal macrophages assessed as endocytic index after 1 day; assay type: functional, organism-based; details: 24 h; summary of the method: as §6
Trypanosoma cruzi [19] = test: Antitrypanosomal activity against Trypanosoma cruzi amastigotes infected in mouse peritoneal macrophages assessed as endocytic index after 4 day; assay type: functional, organism-based; details: 96 h; summary of the method: as §6
Trypanosoma cruzi [20] = test: Antitrypanosomal activity against Trypanosoma cruzi amastigotes infected in mouse peritoneal macrophages assessed as endocytic index after 3 day; assay type: functional, organism-based; details: 72 h; summary of the method: as §6
Trypanosoma cruzi [21] = test: Antitrypanosomal activity against Trypanosoma cruzi trypomastigotes assessed as alteration in flagellar structure with membrane expansion at […] after 24 hrs by Transmission electron microscopy; assay type: functional, organism-based
Mus musculus [22] = test: Toxicity in mouse assessed as GPT level in blood at 100 mg/kg, po after 4 days; assay type: organism-based; design: dose 100 mg/kg, route oral; details: in vivo, 96 h; summary of the method: as §2
Trypanosoma cruzi [23] = test: Antitrypanosomal activity against Trypanosoma cruzi amastigotes infected in mouse peritoneal macrophages assessed as inhibition of infection after 2 day; assay type: functional, organism-based; details: 48 h; summary of the method: as §6
Trypanosoma cruzi [24] = test: Antitrypanosomal activity against Trypanosoma cruzi amastigotes infected in mouse peritoneal macrophages assessed as inhibition of infection after 1 day; assay type: functional, organism-based; details: 24 h; summary of the method: as §6
Trypanosoma cruzi [25] = test: Antitrypanosomal activity against Trypanosoma cruzi amastigotes infected in mouse embryo heart muscle cells assessed as inhibition of infection after 24 hrs; assay type: functional, organism-based; summary of the method: as §7
Trypanosoma cruzi [26] = test: Antitrypanosomal activity against Trypanosoma cruzi amastigotes infected in mouse peritoneal macrophages assessed as endocytic index after 2 day; assay type: functional, organism-based; details: 48 h; summary of the method: as §6
Trypanosoma cruzi [27] = test: Antitrypanosomal activity against Trypanosoma cruzi Y infected in mouse assessed as decrease in mouse mortality at 200 mg/kg, po after 16 days post infection; assay type: functional; design: scale not given: the % may be the effect or the level left
Summary of the method: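 Male albino Swiss mice (6 to 8 weeks, 18 to 20 g), 8 to 10 per group, infected i.p. with 10^4 Y-strain bloodstream trypomastigotes. […] Parasitemia checked daily by Pizzi-Brener method; mortality noted daily to 40 dpi, cumulative mortality and M50 calculated.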

Trypanosoma cruzi [28] = test: Antitrypanosomal activity against Trypanosoma cruzi amastigotes infected in mouse embryo heart muscle cells assessed as inhibition of infection; assay type: functional, organism-based; details: TDE = time-dependent effect; summary of the method: as §7
Trypanosoma cruzi [29] = test: Antitrypanosomal activity against Trypanosoma cruzi trypomastigotes assessed as alteration in nuclear envelop dilation at […] after 24 hrs by Transmission electron microscopy; assay type: functional, organism-based
Trypanosoma cruzi [30] = test: Antitrypanosomal activity against Trypanosoma cruzi amastigotes infected in mouse peritoneal macrophages assessed as inhibition of infection after 4 day; assay type: functional, organism-based; details: 96 h; summary of the method: as §6
Trypanosoma cruzi [31] = test: Antitrypanosomal activity against Trypanosoma cruzi trypomastigotes assessed as alteration in autophagosome-like structure formation at […] after 24 hrs by Transmission electron microscopy; assay type: functional, organism-based
[32] = Selectivity index, ratio of LC50 for mouse peritoneal macrophages to IC50 for inhibition of Trypanosoma cruzi amastigotes
Summary of the method: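 SI = LC50/IC50 in peritoneal macrophages. LC50 came from the 2-day MTT assay on uninfected macrophages. Cells were Bouin-fixed and Giemsa-stained, and endocytic index (parasites/100 cells) was counted. Three independent experiments.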

Trypanosoma cruzi [33] = test: Antitrypanosomal activity against Trypanosoma cruzi trypomastigotes assessed as parasite body rounding at […] after 24 hrs by scanning electron microscopy; assay type: functional, organism-based
Mus musculus [34] = test: Toxicity in mouse assessed as urea level in blood at 100 mg/kg, po after 4 days; assay type: organism-based; design: dose 100 mg/kg, route oral; details: in vivo, 96 h; summary of the method: as §2
Mus musculus [35] = test: Toxicity in mouse assessed as GOT level in blood at 100 mg/kg, po after 4 days; assay type: organism-based; design: dose 100 mg/kg, route oral; details: in vivo, 96 h; summary of the method: as §2
Trypanosoma cruzi [36] = test: Antitrypanosomal activity against Trypanosoma cruzi amastigotes infected in mouse embryo heart muscle cells assessed as endocytic index; assay type: functional, organism-based; summary of the method: as §7
Trypanosoma cruzi [37] = test: Antitrypanosomal activity against Trypanosoma cruzi amastigotes infected in mouse peritoneal macrophages assessed as inhibition of infection after 3 day; assay type: functional, organism-based; details: 72 h; summary of the method: as §6
[38] = Selectivity index, ratio of LC50 for mouse HMC to IC50 for inhibition of Trypanosoma cruzi amastigotes
Trypanosoma cruzi [39] = test: Antitrypanosomal activity against Trypanosoma cruzi Y infected in mouse assessed as decrease in mouse mortality at 200 mg/kg, po after 20 days post infection; assay type: functional, organism-based; design: dose 200 mg/kg; summary of the method: as §4

SMILES: Cn1c([N+](=O)[O-])cnc1-c1nnc(N/N=C\c2ccc(Br)cc2)s1
- Activity (Trypanosoma cruzi [1]): Active
- Activity (Mus musculus [2]): 118 U/L
- Activity (Trypanosoma cruzi [3]): Active
- Activity (Trypanosoma cruzi [4]): Active
- Activity (Trypanosoma cruzi [5]): Active
- Activity (Mus musculus [6]): 62.7 mg/dL
- CC50 at 48 h [7]: > 120000 nM
- Activity (Trypanosoma cruzi [8]): inactive
- CC50 at 48 h [9]: > 60000 nM
- Activity (Trypanosoma cruzi [10]): Active
- Activity (Trypanosoma cruzi [11]): inactive
- Activity (Trypanosoma cruzi [12]): 60%
- Activity (Trypanosoma cruzi [13]): inactive
- Activity (Mus musculus [14]): 25.2 g
- Activity (Trypanosoma cruzi [15]): Active
- Activity (Mus musculus [16]): 27.9 U/L
- Activity (Trypanosoma cruzi [17]): inactive

SMILES: Cn1c([N+](=O)[O-])cnc1-c1nnc(N/N=C\c2ccc(O)c(O)c2)s1 [BRAZILIZONE A]
- IC50 (Trypanosoma cruzi [18]): 2000 nM
- IC50 (Trypanosoma cruzi [19]): 1900 nM
- Activity (Trypanosoma cruzi [1]): inactive
- IC50 (Trypanosoma cruzi [20]): 1400 nM
- Activity (Trypanosoma cruzi [21]): Active
- Activity (Mus musculus [22]): Non-toxic
- Activity (Mus musculus [2]): 62.4 U/L
- Activity (Trypanosoma cruzi [4]): inactive
- IC50 (Trypanosoma cruzi [23]): 4400 nM
- IC50 (Trypanosoma cruzi [24]): 2100 nM
- Activity (Trypanosoma cruzi [25]): Dose-dependent effect
- Activity (Trypanosoma cruzi [5]): inactive
- IC50 (Trypanosoma cruzi [26]): 2200 nM
- Activity (Trypanosoma cruzi [27]): 50%
- Activity (Trypanosoma cruzi [28]): tde
- Activity (Mus musculus [6]): 51.6 mg/dL
- CC50 at 48 h [7]: > 240000 nM
- Activity (Trypanosoma cruzi [29]): Active
- CC50 at 48 h [9]: > 60000 nM
- IC50 (Trypanosoma cruzi [30]): 1700 nM
- Activity (Trypanosoma cruzi [12]): inactive
- Activity (Mus musculus [14]): 25.8 g
- Activity (Trypanosoma cruzi [31]): Active
- Ratio LC50/IC50 [32]: >27
- Activity (Mus musculus [16]): 22.7 U/L
- Activity (Trypanosoma cruzi [33]): Active
- Activity (Trypanosoma cruzi [17]): inactive
- Activity (Mus musculus [34]): Non-toxic
- Activity (Mus musculus [35]): Non-toxic
- IC50 (Trypanosoma cruzi [36]): 7600 nM
- IC50 (Trypanosoma cruzi [37]): 2600 nM
- fold change (FC) [38]: > 32

SMILES: Cn1c([N+](=O)[O-])cnc1-c1nnc(N/N=C\c2cc(C(C)(C)C)c(O)c(C(C)(C)C)c2)s1
- Activity (Trypanosoma cruzi [39]): inactive
- Activity (Trypanosoma cruzi [12]): Active

SMILES: Cn1c([N+](=O)[O-])cnc1-c1nnc(N/N=C\c2ccc(Cl)cc2)s1
- Activity (Trypanosoma cruzi [5]): inactive
- Activity (Trypanosoma cruzi [12]): inactive
